High-throughput results as filed in PubChem BioAssay.
A selection: hits, their analogues and other compounds. The true share with any hit is near 1.9%.
NPY-Y1 antag: NPY-Y1 (human) receptor antagonism. inhibition, % at 3.6 µM. P25929. actives 1% (n = 200,000). HEK293-CNG Y1 cells, membrane potential fluorescence; NPY at EC95, then isoproterenol;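 active means inhibition above the campaign mean inhibition of all tested compounds plus 3 SD, cut at about 20% in these data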;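 further: 0% = DMSO wells given NPY plus isoproterenol and 100% = isoproterenol alone without NPY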
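Test system – HEK293 Y1/CNG channel cell line · Also added – NPY agonist 25 nM, then isoproterenol 1 µM plus Ro 20-1724 25 µM · Compound dosing – one concentration, 3.6 µM, in 0.4% DMSO · Schedule – compound incubation 1 h at room temperature, readout 45 min post-stimulation · Technique – fluorescence, membrane potential probe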
NPY-Y2 antag: NPY-Y2 (human) receptor antagonism. P49146. NPY-Y2 expressing cells, antagonist mode. inhibition, % at 2.7 µM. actives 0.99% (n = 140,000); in the data active means inhibition above about 17%;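 further: 0% = vehicle with agonist challenge and 100% = reference antagonist with challenge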
Target sequence (P49146 whole entry, looked up): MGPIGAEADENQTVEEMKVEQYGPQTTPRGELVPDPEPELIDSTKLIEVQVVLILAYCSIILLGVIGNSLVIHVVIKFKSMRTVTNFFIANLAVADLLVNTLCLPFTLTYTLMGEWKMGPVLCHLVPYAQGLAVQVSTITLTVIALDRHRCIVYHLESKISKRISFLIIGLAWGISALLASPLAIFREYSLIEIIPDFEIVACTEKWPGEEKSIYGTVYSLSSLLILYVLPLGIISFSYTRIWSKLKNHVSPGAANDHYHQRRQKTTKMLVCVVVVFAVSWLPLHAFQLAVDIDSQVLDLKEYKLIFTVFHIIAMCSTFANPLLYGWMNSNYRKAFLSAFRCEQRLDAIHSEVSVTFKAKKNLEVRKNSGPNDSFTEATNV
NPY2 pot ag: potentiators or agonists of human neuropeptide Y receptor Y2 | P49146 | cells expressing NPY-Y2, potentiator/agonist read-out | activation, % at 3.6 µM | actives 0.45% (n = 220,000); in the data active means activation above about 27%;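 further: cells stimulated with NPY near EC25 plus isoproterenol at EC100; 0% = vehicle plus submaximal agonist and 100% = vehicle plus saturating agonist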
NPY-Y1 PAM-ag: potentiators or agonists of human neuropeptide Y receptor Y1; P25929; NPY-Y1 expressing cells, potentiator/agonist activation; activation, % at 3.6 µM; actives 0.37% (n = 220,000); AID 1304; in the data active means activation above about 33%, passing the limit was not always enough;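 further: cells stimulated with NPY at EC10 then isoproterenol at EC100; 0% = low agonist plus stimulus and 100% = saturating agonist plus stimulus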
NPY-Y2 confirm: confirmation of human NPY-Y2 receptor potentiators or agonists. shares compounds with NPY2 pot ag. cell-based NPY-Y2 potentiator/agonist assay. activation, % at 3.6 µM. actives 20% (n = 450). AID 1539; in the data active means activation above about 33%
NPY-Y1 potentiator: counter-screen for NPY-Y2 potentiators or agonists: NPY-Y1 potentiators or agonists; shares compounds with NPY2 pot ag; Y1 HEK293-CNG cells, membrane potential fluorescence; activation, % at 3.6 µM; actives 20% (n = 450); AID 1651; in the data active means activation above about 45%;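 further: cells stimulated with submaximal NPY then isoproterenol with phosphodiesterase inhibitor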
NPY-Y1 ag 2: activates human NPY-Y1, counter-screen for NPY-Y2 potentiators. shares compounds with NPY2 pot ag. HEK293 Y1-CNGC, membrane potential fluorescence, agonism. activation, % at 3.6 µM. actives 37% (n = 450). AID 1702;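 active means activation above the mean of DMSO-only control wells plus 3 SD, cut at about 18% in these data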;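 further: cells stimulated with 1 µM isoproterenol plus the PDE inhibitor Ro 20-1724; 0% = isoproterenol with DMSO and no NPY and 100% = 40 nM NPY; Y1 agonists lower the membrane potential dye signal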
CNGC inh: cyclic nucleotide gated channel inhibition as counter-screen; shares compounds with NPY2 pot ag; HEK293-CNG parental, isoproterenol cAMP, membrane potential fluorescence; inhibition, % at 3.6 µM; actives 32% (n = 450); AID 1703;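 active means inhibition above the control-well mean plus 3 SD of those wells, cut at about 22% in these data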;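 further: 0% = DMSO with isoproterenol and 100% = DMSO without isoproterenol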
Y2 agonist ctr: activates human NPY-Y2 receptor in potentiator counter-screen; shares compounds with NPY2 pot ag; HEK293 Y2/CNGC cells, membrane potential fluorescence, agonist mode; activation, % at 3.6 µM; actives 56% (n = 450);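 active means activation above the mean of solvent-only control wells plus 3 SD, cut at about 10% in these data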;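 further: cells stimulated by isoproterenol with no NPY added so direct agonism is tested; 0% = DMSO with isoproterenol alone and 100% = NPY at EC100 plus isoproterenol; agonism lowers probe fluorescence through less cAMP and CNG channel opening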
* hit, by the source's call; x = no result shown.

SMILES	NPY-Y1 antag	NPY-Y2 antag	NPY2 pot ag	NPY-Y1 PAM-ag	NPY-Y2 confirm	NPY-Y1 potentiator	NPY-Y1 ag 2	CNGC inh	Y2 agonist ctr
CC(C)C[C@H](NC(=O)c1nc[nH]c1C(=O)NC1CCN(C(=O)OC(C)(C)C)CC1)C(=O)OCc1ccccc1	-10	x	44*	30	26	46*	20*	22*	21*
Cn1cnc(S(=O)(=O)Nc2ccc(OC(F)(F)F)cc2)c1	2	x	-6	-3	x	x	x	x	x
C/C(N)=C(/C#N)C(=O)CSc1nc2scc(-c3ccc(F)cc3)c2c(=O)n1C	-2	x	-2	-7	x	x	x	x	x
O=C(Nc1nonc1NC(=O)c1cccs1)c1cccs1	6	x	31*	-13	-6	-18	-18	-9	4
CCOC(=O)c1c(C)[nH]c(C(=O)COC(=O)c2ccc(O)cc2)c1C	x	x	45*	8	-9	-16	-13	-11	-3
CCN(CC)S(=O)(=O)c1ccc2[nH]cc(C(=O)NCCC3=CCCCC3)c(=O)c2c1	-11	-4	34*	36	19	13	13	14	23*
COc1ccc(-n2cc(CNCCc3ncc(C)[nH]3)c(-c3ccccc3Cl)n2)cc1	11	x	-22	-9	x	x	x	x	x
CN(C)S(=O)(=O)Oc1cccc(C(=O)Nc2ccccc2Cl)c1	-2	2	6	-7	x	x	x	x	x
Cc1cc(C)c2c(c1)/C(=N/Nc1ccc(S(N)(=O)=O)cc1[N+](=O)[O-])CCC2	0	x	-4	13	x	x	x	x	x
O=C1Nc2ccccc2N=C(c2ccccc2)c2ccccc21	x	x	41*	27	6	19	9	14	-2
Cc1cc(Cl)c(OCCOCCN2CCCCC2)c(Br)c1	4	3	-5	10	x	x	x	x	x
CCC(C)(C)C1CCc2nc3ccccc3c(C(=O)OC(C)C(=O)Nc3c(C)n(C)n(-c4ccccc4)c3=O)c2C1 (centres undefined)	11	3	5	-52	x	x	x	x	x
Cn1/c(=N\NC(=O)c2ccccc2Cl)sc2ccccc21	-1	x	9	5	x	x	x	x	x
COc1ccc(/C=c2/sc3n(c2=O)C(c2ccccc2OC)C2=C(N=3)c3ccccc3CC2)cc1O (centres undefined)	-9	1	36*	21	12	25	18*	16	9
O=S(=O)(Nc1cccc2ccccc12)c1cccc2nonc12	x	x	63*	19	-1	6	-3	-3	-2
CS(=O)(=O)c1nc(-c2ccc(Br)cc2)n[nH]1	4	x	2	19	x	x	x	x	x
O=C(CSc1nnc(Cc2cccs2)n1Cc1ccco1)Nc1ccc(Br)cc1	3	9	-10	10	x	x	x	x	x
C/C(=N\Nc1ccc(F)cc1)c1ccncc1	-8	-1	11	13	x	x	x	x	x
CCOC(=O)c1ccc(-n2c(=S)sc3c(=O)[nH]c(C)nc32)cc1	-8	4	35*	28	6	11	11	-7	12*
COc1ccc(Cn2cnc3c(NS(C)(=O)=O)c(C)c(C)cc32)cc1	2	6	35*	19	13	28	13	22	21*
CCc1ccc(S(=O)(=O)NC(=S)NC2CCCCC2)cc1	-1	x	-11	-40	x	x	x	x	x
Cc1ccccc1Oc1nc(-c2ccccn2)nc2ccccc12	x	x	-9	-11	x	x	x	x	x
O=C1/C(=C\c2ccc(O)c(O)c2)C(c2ccccc2)=NN1c1ccccc1	-5	x	26*	21	10	8	-1	8	7
CCn1c2ccccc2c2cc(NC(=O)CSc3nnc(-c4ccccc4OC)n3N)ccc21	-10	-5	43*	15	11	15	19*	17	16*
